How the values were obtained:
Assay type in all cases: functional
SF-295 = test: Cytotoxicity against human SF295 cells assessed as growth inhibition after 48 hrs by SRB assay; conditions: SF-295, 48 h
In short: (§1)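 NCI 60-cell panel; compounds passing a single-dose screen (10−5 M, 48 h) were tested at five 10-fold dilutions (10−4 to 10−8 M) with 48 h drug exposure. GI50 is the molar concentration giving 50% reduction in net cell growth relative to cell numbers on day 0.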

[1] = Cytotoxicity against human OVCAR5 cells assessed as growth inhibition after 48 hrs by SRB assay; conditions: OVCAR-5, 48 h; in short: as §1
A498 = test: Cytotoxicity against human A498 cells assessed as growth inhibition after 48 hrs by SRB assay; conditions: A498, 48 h; in short: as §1
KM12 = test: Cytotoxicity against human KM12 cells assessed as growth inhibition after 48 hrs by SRB assay; conditions: KM12, 48 h; in short: as §1
[2] = Cytotoxicity against human HCT116 cells assessed as growth inhibition after 48 hrs by SRB assay; conditions: HCT-116, 48 h; in short: as §1
M14 = test: Cytotoxicity against human M14 cells assessed as growth inhibition after 48 hrs by SRB assay; conditions: M14, 48 h; in short: as §1
SW-620 = test: Cytotoxicity against human SW620 cells assessed as growth inhibition after 48 hrs by SRB assay; conditions: SW-620, 48 h
MCF7 = test: Cytotoxicity against human MCF7 cells assessed as growth inhibition after 48 hrs by SRB assay; conditions: MCF7, 48 h; in short: as §1
[3] = Cytotoxicity against human OVCAR8 cells assessed as growth inhibition after 48 hrs by SRB assay; conditions: OVCAR-8, 48 h; in short: as §1
MDA-MB-435 = test: Cytotoxicity against human MDA-MB-435 cells assessed as growth inhibition after 48 hrs by SRB assay; conditions: MDA-MB-435, 48 h; in short: as §1
NCI-H460 = test: Cytotoxicity against human NCI-H460 cells assessed as growth inhibition after 48 hrs by SRB assay; conditions: NCI-H460, 48 h; in short: as §1
[4] = Cytotoxicity against human NCI-ADR-RES cells assessed as growth inhibition after 48 hrs by SRB assay; in short: as §1
786-0 = test: Cytotoxicity against human 786-0 cells assessed as growth inhibition after 48 hrs by SRB assay; conditions: 786-0, 48 h; in short: as §1
HL-60(TB) = test: Cytotoxicity against human HL-60(TB) cells assessed as growth inhibition after 48 hrs by SRB assay; conditions: HL-60, 48 h
In short: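 NCI 60-cell panel, leukemia subpanel. Five-dose screen at 10-fold dilutions from 10−4 to 10−8 M with 48 h drug exposure. GI50 is the molar concentration giving 50% reduction in net cell growth compared with cell numbers on day 0.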

[5] = Cytotoxicity against human OVCAR4 cells assessed as growth inhibition after 48 hrs by SRB assay; conditions: OVCAR-4, 48 h; in short: as §1
U-251 = test: Cytotoxicity against human U251 cells assessed as growth inhibition after 48 hrs by SRB assay; conditions: U-251, 48 h
MDA-MB-231 = test: Cytotoxicity against human MDA-MB-231 cells assessed as growth inhibition after 48 hrs by SRB assay; conditions: MDA-MB-231, 48 h; in short: as §1
[6] = Cytotoxicity against human HCT15 cells assessed as growth inhibition after 48 hrs by SRB assay; conditions: HCT-15, 48 h; in short: as §1
SK-OV-3 = test: Cytotoxicity against human SKOV3 cells assessed as growth inhibition after 48 hrs by SRB assay; conditions: SK-OV-3, 48 h; in short: as §1
RPMI-8226 = test: Cytotoxicity against human RPMI8226 cells assessed as growth inhibition after 48 hrs by SRB assay; conditions: RPMI-8226, 48 h; in short: as §1
HCC 2998 = test: Cytotoxicity against human HCC2998 cells assessed as growth inhibition after 48 hrs by SRB assay; conditions: HCC 2998, 48 h; in short: as §1
NCI-H226 = test: Cytotoxicity against human NCI-H226 cells assessed as growth inhibition after 48 hrs by SRB assay; conditions: NCI-H226, 48 h; in short: as §1
RXF 393 = test: Cytotoxicity against human RXF393 cells assessed as growth inhibition after 48 hrs by SRB assay; conditions: RXF 393, 48 h; in short: as §1
SK-MEL-5 = test: Cytotoxicity against human SK-MEL-5 cells assessed as growth inhibition after 48 hrs by SRB assay; conditions: SK-MEL-5, 48 h; in short: as §1
NCI-H23 = test: Cytotoxicity against human NCI-H23 cells assessed as growth inhibition after 48 hrs by SRB assay; conditions: NCI-H23, 48 h; in short: as §1
LOX IMVI = test: Cytotoxicity against human LOXIMVI cells assessed as growth inhibition after 48 hrs by SRB assay; in short: as §1
BT-549 = test: Cytotoxicity against human BT549 cells assessed as growth inhibition after 48 hrs by SRB assay; conditions: BT-549, 48 h; in short: as §1
IGROV-1 = test: Cytotoxicity against human IGROV1 cells assessed as growth inhibition after 48 hrs by SRB assay; conditions: IGROV-1, 48 h; in short: as §1
[7] = Cytotoxicity against human UACC62 cells assessed as growth inhibition after 48 hrs by SRB assay; conditions: UACC-62, 48 h
TK-10 = test: Cytotoxicity against human TK10 cells assessed as growth inhibition after 48 hrs by SRB assay; conditions: TK-10, 48 h
MOLT-4 = test: Cytotoxicity against human MOLT4 cells assessed as growth inhibition after 48 hrs by SRB assay; conditions: MOLT-4, 48 h; in short: as §1
[8] = Cytotoxicity against human PC3 cells assessed as growth inhibition after 48 hrs by SRB assay; conditions: PC-3, 48 h; in short: as §1
SNB-19 = test: Cytotoxicity against human SNB19 cells assessed as growth inhibition after 48 hrs by SRB assay; conditions: SNB-19, 48 h; in short: as §1
[9] = Cytotoxicity against human UO31 cells assessed as growth inhibition after 48 hrs by SRB assay; conditions: UO-31, 48 h
SNB-75 = test: Cytotoxicity against human SNB75 cells assessed as growth inhibition after 48 hrs by SRB assay; conditions: SNB-75, 48 h
K562 = test: Cytotoxicity against human K562 cells assessed as growth inhibition after 48 hrs by SRB assay; conditions: K562, 48 h; in short: as §1
SF-539 = test: Cytotoxicity against human SF539 cells assessed as growth inhibition after 48 hrs by SRB assay; conditions: SF-539, 48 h; in short: as §1
SN12C = test: Cytotoxicity against human SN12C cells assessed as growth inhibition after 48 hrs by SRB assay; in short: as §1
[10] = Cytotoxicity against human Hs578T cells assessed as growth inhibition after 48 hrs by SRB assay; conditions: Hs-578T; in short: as §1
DU-145 = test: Cytotoxicity against human DU145 cells assessed as growth inhibition after 48 hrs by SRB assay; conditions: DU-145, 48 h; in short: as §1
[11] = Cytotoxicity against human OVCAR3 cells assessed as growth inhibition after 48 hrs by SRB assay; conditions: OVCAR-3, 48 h; in short: as §1
SF-268 = test: Cytotoxicity against human SF268 cells assessed as growth inhibition after 48 hrs by SRB assay; conditions: SF-268, 48 h; in short: as §1
HT-29 = test: Cytotoxicity against human HT-29 cells assessed as growth inhibition after 48 hrs by SRB assay; conditions: HT-29, 48 h; in short: as §1

COc1ccc(/C(C#N)=C/c2cc3ccccc3[nH]2)cc1OC
GI50 (SF-295): 36 nM
GI50 [1]: 471 nM
GI50 (A498): 40 nM
GI50 (KM12): 76 nM
GI50 [2]: 44 nM
GI50 (M14): 39 nM
GI50 (SW-620): 42 nM
GI50 (MCF7): 289 nM
GI50 [3]: 326 nM
GI50 (MDA-MB-435): 21 nM
GI50 (NCI-H460): 53 nM
GI50 [4]: 40 nM
GI50 (786-0): 602 nM
GI50 (HL-60(TB)): 34 nM
GI50 [5]: 735 nM
GI50 (U-251): 75 nM
GI50 (MDA-MB-231): 291 nM
GI50 [6]: 48 nM
GI50 (SK-OV-3): 394 nM
GI50 (RPMI-8226): 151 nM
GI50 (HCC 2998): 366 nM
GI50 (NCI-H226): 399 nM
GI50 (RXF 393): 151 nM
GI50 (SK-MEL-5): 142 nM
GI50 (NCI-H23): 236 nM
GI50 (LOX IMVI): 64 nM
GI50 (BT-549): 97.8 nM
GI50 (IGROV-1): 482 nM
GI50 [7]: 38 nM
GI50 (TK-10): 5560 nM
GI50 (MOLT-4): 84 nM
GI50 [8]: 62 nM
GI50 (SNB-19): 189 nM
GI50 [9]: 71 nM
GI50 (SNB-75): 36 nM
GI50 (K562): 39 nM
GI50 (SF-539): 47 nM
GI50 (SN12C): 779 nM
GI50 [10]: 133 nM
GI50 (DU-145): 206 nM
GI50 [11]: 34 nM
GI50 (SF-268): 1480 nM
GI50 (HT-29): 48 nM

COc1cc(/C(C#N)=C/c2c[nH]c3ccccc23)cc(OC)c1OC
GI50 (SF-295): 42 nM
GI50 [1]: 10600 nM
GI50 (A498): 35 nM
GI50 (KM12): 43 nM
GI50 [2]: 48 nM
GI50 (M14): 53 nM
GI50 (SW-620): 47 nM
GI50 (MCF7): 34 nM
GI50 [3]: 121 nM
GI50 (MDA-MB-435): 24 nM
GI50 (NCI-H460): 41 nM
GI50 [4]: 39 nM
GI50 (786-0): 90 nM
GI50 (HL-60(TB)): 48 nM
GI50 [5]: 338 nM
GI50 (U-251): 50 nM
GI50 (MDA-MB-231): 245 nM
GI50 [6]: 51 nM
GI50 (SK-OV-3): 51 nM
GI50 (RPMI-8226): 231 nM
GI50 (HCC 2998): 107 nM
GI50 (NCI-H226): 194 nM
GI50 (RXF 393): 36 nM
GI50 (SK-MEL-5): 42 nM
GI50 (NCI-H23): 133 nM
GI50 (LOX IMVI): 75 nM
GI50 (BT-549): 1940 nM
GI50 (IGROV-1): 417 nM
GI50 [7]: 48 nM
GI50 (TK-10): 11100 nM
GI50 (MOLT-4): 131 nM
GI50 [8]: 54 nM
GI50 (SNB-19): 76 nM
GI50 [9]: 1410 nM
GI50 (SNB-75): 42 nM
GI50 (K562): 40 nM
GI50 (SF-539): 99 nM
GI50 (SN12C): 699 nM
GI50 [10]: 131 nM
GI50 (DU-145): 132 nM
GI50 [11]: 33 nM
GI50 (SF-268): 2540 nM
GI50 (HT-29): 38 nM

COc1cc(OC)cc(/C(C#N)=C/c2c[nH]c3ccccc23)c1
GI50 (SF-295): 45 nM
GI50 [1]: 197 nM
GI50 (A498): 35 nM
GI50 (KM12): 40 nM
GI50 [2]: 42 nM
GI50 (M14): 42 nM
GI50 (SW-620): 44 nM
GI50 (MCF7): 41 nM
GI50 [3]: 103 nM
GI50 (MDA-MB-435): 20 nM
GI50 (NCI-H460): 39 nM
GI50 [4]: 33 nM
GI50 (786-0): 77 nM
GI50 (HL-60(TB)): 31 nM
GI50 [5]: 3520 nM
GI50 (U-251): 45 nM
GI50 (MDA-MB-231): 644 nM
GI50 [6]: 53 nM
GI50 (SK-OV-3): 117 nM
GI50 (RPMI-8226): 65 nM
GI50 (HCC 2998): 207 nM
GI50 (NCI-H226): 8180 nM
GI50 (RXF 393): 83 nM
GI50 (SK-MEL-5): 48 nM
GI50 (NCI-H23): 256 nM
GI50 (LOX IMVI): 78 nM
GI50 (BT-549): 49 nM
GI50 (IGROV-1): 347 nM
GI50 [7]: 49 nM
GI50 (TK-10): 10300 nM
GI50 (MOLT-4): 49 nM
GI50 [8]: 75 nM
GI50 (SNB-19): 62 nM
GI50 [9]: 663 nM
GI50 (SNB-75): 34 nM
GI50 (K562): 43 nM
GI50 (SF-539): 52 nM
GI50 (SN12C): 77 nM
GI50 [10]: 611 nM
GI50 (DU-145): 130 nM
GI50 [11]: 31 nM
GI50 (SF-268): 78 nM
GI50 (HT-29): 38 nM
